Source: PubChem
CXCR6 block: inhibitors of human CXCR6 receptor; CHO-K1 PathHunter CXCR6 beta-arrestin, luminescence; inhibition, % at 20 µM; 360,000 compounds, 0.36% hits; AID 602244; in the data active means inhibition above about 34%, passing the limit was not always enough;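 further: antagonist mode with CXCL16 agonist at 10 nM final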
Target sequence (O00574 whole entry, looked up): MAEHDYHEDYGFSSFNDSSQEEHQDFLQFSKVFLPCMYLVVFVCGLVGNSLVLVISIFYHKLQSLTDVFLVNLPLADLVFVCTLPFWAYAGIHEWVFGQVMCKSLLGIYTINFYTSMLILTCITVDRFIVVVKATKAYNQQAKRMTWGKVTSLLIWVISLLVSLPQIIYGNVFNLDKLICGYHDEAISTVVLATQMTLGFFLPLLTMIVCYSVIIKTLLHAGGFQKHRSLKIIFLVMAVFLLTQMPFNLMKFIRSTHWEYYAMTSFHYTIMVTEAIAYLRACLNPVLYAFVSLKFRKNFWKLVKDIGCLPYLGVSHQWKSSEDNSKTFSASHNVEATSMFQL
CCR6 antag: CCR6 (human) receptor antagonism; AID 493098; 340,000 compounds, 0.49% hits; P51684; CHO-K1 CCR6 PathHunter beta-arrestin, luminescence, CCL20-stimulated; inhibition, % at 20 µM;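 active means compounds whose inhibition of the agonist-driven luminescence signal at 20 µM reaches about 50%, limit read from the data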;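 further: cells stimulated with CCL20 at 14 nM final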
APJ agonist: agonists of human APJ apelin receptor; P35414; CHO-K1 APJ PathHunter beta-arrestin, luminescence; 0% DMSO wells, 100% apelin; activation, % at 20 µM; 330,000 compounds, 0.11% hits; AID 2520;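 active means activation more than six SD over the plate average, tested at 20 µM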
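Test system – PathHunter CHO-K1 APJ (AGTRL-1) beta-arrestin reporter cells · Input – 1000 cells/well · Compound – single test compound dose, 20 µM final, 1% DMSO · Times – compound stimulation 90 min at 25 °C, detection 60 min · Technique – beta-gal luminescence · Read-out basis – APJ–arrestin association signal · Control set – negative DMSO alone, positive Apelin-13 at 10 nM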
EBI2 antag: EBI2 (human) antagonism | P32249 | EBI2 beta-arrestin recruitment, luminescence, 7a,25-OHC stimulated | inhibition, % at 5 µM | 360,000 compounds, 0.81% hits | AID 651636; in the data active means inhibition above about 38%;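 further: enzyme fragment complementation signal reports receptor beta-arrestin coupling in cells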
Target sequence (P32249 whole entry, looked up, the tested form may be a part): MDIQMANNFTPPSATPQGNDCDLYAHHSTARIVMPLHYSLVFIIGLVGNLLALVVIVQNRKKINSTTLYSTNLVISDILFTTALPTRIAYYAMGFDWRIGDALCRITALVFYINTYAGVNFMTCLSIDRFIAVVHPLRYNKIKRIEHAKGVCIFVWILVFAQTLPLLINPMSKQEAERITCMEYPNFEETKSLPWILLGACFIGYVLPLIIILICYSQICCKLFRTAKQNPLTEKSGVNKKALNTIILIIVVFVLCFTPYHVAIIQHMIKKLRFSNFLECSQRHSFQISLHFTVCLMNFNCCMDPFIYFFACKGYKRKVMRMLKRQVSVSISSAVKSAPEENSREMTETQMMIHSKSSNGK
APJ antagonist: antagonists of human APJ apelin receptor; P35414; CHO-K1 APJ beta-arrestin complementation, luminescence; inhibition, % at 20 µM; 330,000 compounds, 0.32% hits;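 active means inhibition above about 40% at 20 µM, limit read from the data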;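 further: cells challenged with 10 nM apelin-13 agonist together with compound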
Each line names hits and unclear results; the compound was inactive in the other large screens. Most compounds without a hit are left out; they make up all but 1.5% or so of the library.

CCc1nc2c(OCC(=O)C(C)(C)C)cccn2c1N(C)C(=O)C(C)C	none (no result: CCR6 antag, APJ agonist, APJ antagonist)
O=C1/C(=C/c2ccc([N+](=O)[O-])cc2)C=C(c2ccccc2)N1c1ccc(O)cc1	CXCR6 block 38, CCR6 antag 54, EBI2 antag 61
COC(=O)/C=C1\OCc2cc(OCc3ccccc3)ccc21	none (no result: CXCR6 block, CCR6 antag, APJ agonist, APJ antagonist)
Cc1ccc(Nc2c(-c3ccccn3)nc3cccc(C)n23)cc1	CXCR6 block 41.6, CCR6 antag 64.2
O=C1/C(=C/c2ccc(O)c(O)c2)SC(=S)N1Nc1ccccc1	CXCR6 block 51, CCR6 antag 61 (no result: APJ agonist, APJ antagonist)
O=C(OCn1ncc(Br)c(Br)c1=O)c1ccccc1Cl	CXCR6 block 49, EBI2 antag 47
CCCn1c2ccccc2c2nnc(SCC(=O)Nc3ncccn3)nc21	CXCR6 block 43, CCR6 antag 63
CC1=NC(Nc2nc(C)c3ccccc3n2)=NC(C)(C)C1	CCR6 antag 58 (no result: APJ agonist, APJ antagonist)
O=C(Nc1ccc(OC(F)F)cc1)c1cc(S(=O)(=O)N2CCOCC2)ccc1N1CCCC1	none (no result: APJ agonist, APJ antagonist)
CN(C)c1ccc(C=c2c3cc([N+](=O)[O-])ccc3n3c2cc(-c2ccccc2)[n+]3C)cc1	CXCR6 block 49, CCR6 antag 68 (no result: APJ agonist, APJ antagonist)
S=C(NNc1ccnc2cc(Cl)ccc12)Nc1ccc(Cl)cc1Cl	CCR6 antag 54
CSc1ccc(/C=N/N2CCN(Cc3ccc(Cl)cc3)CC2)cc1	none
Cc1ccc(S(=O)(=O)c2ccc([N+](=O)[O-])o2)cc1	CXCR6 block 97, CCR6 antag 103 (no result: APJ agonist, APJ antagonist)
CCN(CC)c1ccc(C(=S)N2CCN(c3ccccc3)CC2)cc1	EBI2 antag 64
CC(=O)N(C1=C(Cl)C(=O)c2ccccc2C1=O)C1CCCCC1	CXCR6 block 40, CCR6 antag 115
COC1=C(c2ccccc2)C(=O)c2ccccc2C1=O	APJ agonist 12
COc1ccc(CCN2C(=O)C=CC2=O)cc1OC	CXCR6 block 93.1, CCR6 antag 109.2 (no result: APJ agonist, APJ antagonist)
C#CCN(C[C@@H]1[C@@H](OC(=O)NCC2CCCCC2)[C@@H](OC(=O)NCC2CCCCC2)Cn2c(=O)ccc(=O)n21)S(=O)(=O)c1ccc(C)cc1	EBI2 antag 81 (no result: CCR6 antag, APJ agonist, APJ antagonist)
C=CCS/C(N)=N\N=C\c1cc(Br)cc([N+](=O)[O-])c1O	CXCR6 block 34, CCR6 antag 62
CC[C@H]1c2[nH]c3ccccc3c2C[C@H]2C(=O)N(c3ccc(F)cc3)C(=O)N21	EBI2 antag 48
CN(C)C(=O)c1ccc(N=Nc2c(O)c3ccccc3[nH]c2=O)cc1	none (no result: APJ agonist, APJ antagonist)
O=C1c2c(-c3ccc(Br)cc3)noc2CCN1Cc1cn(-c2ccccc2)nn1	none (no result: CXCR6 block, CCR6 antag, APJ agonist, APJ antagonist)
COc1ccc(NC(=O)CSc2ccccn2)cc1OC	none
COc1cc([N+](=O)[O-])cc(/C=N/NC(=O)C(C)Nc2cccc3ccccc23)c1O (stereo not given)	CXCR6 block 56, EBI2 antag 56
Cn1c(N=Nc2ccc(N3CCOCC3)cc2)[n+](C)c2ccccc21	CXCR6 block 54, CCR6 antag 63 (no result: APJ agonist, APJ antagonist)
COc1ccc(NC(=O)/C(Cl)=C(/Cl)S(=O)(=O)Cc2ccccc2)cn1	EBI2 antag 61 (no result: APJ agonist, APJ antagonist)
O=C(O)c1cc(-c2ccc(/C=N/Nc3ccc([N+](=O)[O-])cn3)o2)ccc1Cl	CCR6 antag 51 (no result: APJ agonist, APJ antagonist)
CC(C)C(=O)N(c1cc2sc(=O)oc2c2ccccc12)S(=O)(=O)c1cccs1	EBI2 antag 49
FC(F)(F)c1cnc(NNC(=S)Nc2ccccc2Cl)c(Cl)c1	CXCR6 block 82, CCR6 antag 85
COc1ccccc1CCNC(=O)C1CC(=O)N(c2ccccc2F)C1 (stereo not given)	none (no result: CCR6 antag, APJ agonist, APJ antagonist)
CCOC(=O)[C@]12CCCC=C1N(Cc1ccccc1)C(=O)[C@H](CC(=O)NCCCN1CCCC1=O)C2	none (no result: CXCR6 block, CCR6 antag, APJ agonist, APJ antagonist)
Cc1ccsc1CNC(=O)C1(C)CCN1C(C)C (stereo not given)	none (no result: CCR6 antag, APJ agonist, APJ antagonist)
Nc1c(Cl)ncnc1N/N=C/c1ccccn1	CCR6 antag 50 (no result: CXCR6 block, APJ agonist, EBI2 antag, APJ antagonist)
COc1ccccc1NC(=O)CCC(=O)OCc1cccc([N+](=O)[O-])c1	none
COc1ccc(/C=c2\sc3nc(=O)c(C)nn3c2=O)c(OC)c1	CCR6 antag 83
O=C1C=CC(=O)N1c1ccc(OC(F)F)cc1	CXCR6 block 103 (no result: CCR6 antag, APJ agonist, APJ antagonist)
CC1=C(C(=O)N2CCCCCC2)CC(CC(=O)NC(c2ccccc2)c2ccccc2)C(=O)N1CCC1=CCCCC1 (stereo not given)	none (no result: CCR6 antag, APJ agonist, APJ antagonist)
CC(CCC(C)C(C)(C)C)[C@@H]1CC[C@H]2C3C[C@H](OS(O)(=S)=S)[C@H]4C[C@H](OS(O)(=S)=S)[C@@H](OS(O)(=S)=S)C[C@]4(C)[C@H]3CC[C@]12C (stereo not given in full) (tested in a mixture with another compound)	CCR6 antag 57
COc1ccc(N2CCN(C(=O)c3ccc(Br)cc3)CC2)c([N+](=O)[O-])c1	EBI2 antag 71.5
O=C(N/N=C/c1cc(Cl)ccc1O)c1ccc(Br)cc1	EBI2 antag 48 (no result: APJ agonist, APJ antagonist)
C=CCNc1nc(NCc2cccc(OC)c2)c2sc(-c3ccccc3)cc2n1	EBI2 antag 57 (no result: CCR6 antag, APJ agonist, APJ antagonist)
CN(CCOc1ccc(Cl)cc1)C(=O)c1cccc(S(=O)(=O)N2CCN(c3ccc(F)cc3)CC2)c1	EBI2 antag 56 (no result: APJ agonist, APJ antagonist)
O=C(Nc1ccc(Cc2ccncc2)cc1)c1ccc(S(=O)(=O)N2CCCC2)cc1	none
Cc1ccc(OCCCN2C(=O)C(=O)c3cccc(C)c32)cc1	CCR6 antag 57.4
COc1cc(OC)cc(C(=O)c2c(C)c(C#N)c3ccccn23)c1	none
Cc1cccc(NC(=O)CCS(=O)(=O)c2ccc3nc(C)sc3c2)c1	none (no result: CCR6 antag, APJ agonist, APJ antagonist)
N#C/C(=C(/O)CCl)c1nc2ccccc2[nH]1	APJ antagonist 53
CC1(C(=O)Nc2nccs2)CCN1C(=O)CC(c1ccccc1)c1ccccc1 (stereo not given)	none (no result: CCR6 antag, APJ agonist, APJ antagonist)
CCOC(=O)[C@]12CCCC=C1N(CCC1=CCCCC1)C(=O)[C@H](CC(=O)NCc1ccc(OC)c(OC)c1)C2	none (no result: CXCR6 block, CCR6 antag, APJ agonist, APJ antagonist)
CC1=NN(C(N)=S)C(=O)C1N=Nc1c(Cl)cc([N+](=O)[O-])cc1Cl (stereo not given)	CXCR6 block 40, CCR6 antag 57
COC(=O)C1(Cc2cc(-c3ccccc3)no2)CCN(C(=O)OC(C)(C)C)CC1	none
COc1ccc(C(=O)/C(C#N)=N/Nc2ccccc2[N+](=O)[O-])cc1	none
O=C(N/N=C/c1cc(Cl)cc(Cl)c1O)c1ccncc1	EBI2 antag 68
O=C(Cn1cccc1C(=O)c1ccccc1)NCCCN1CCc2ccccc2C1	none
CC(N)C(=O)NC(C(=O)NC(C)C(=O)Nc1cccc2ccccc12)C(C)C (stereo not given)	none (no result: CCR6 antag, APJ agonist, APJ antagonist)
COc1cc(N/N=C(\C)c2ccc(O)c(C)c2)nc(-c2ccccc2)n1	EBI2 antag 57
O=C(COc1ccc2ccccc2c1Br)N1CCCCC1	none
COc1ccccc1OCC(=O)NCC1CCCN(C(=O)c2cccc(C)c2)C1 (stereo not given)	none (no result: CCR6 antag, APJ agonist, APJ antagonist)
CC1Nc2ncnc(N3CCOCC3)c2N(Cc2ccccc2)C1=O (stereo not given)	none
O=C(NCCc1c[nH]c2ccccc12)C(=O)NCC(c1ccco1)N1CCN(c2ccccc2F)CC1 (stereo not given)	EBI2 antag 58
COc1ccc([C@H]2CN(CCc3ccccc3)C(=O)[C@@H]2CC(=O)Nc2ccccc2)cc1	none (no result: CCR6 antag, APJ agonist, APJ antagonist)
O=S(=O)(N1CCCCC1)N1CCN(CC(O)COc2ccc3cc(Br)ccc3c2)CC1 (stereo not given)	EBI2 antag 89.6
CN(C)CCCNC(=O)c1ccccn1	none
COc1ccc(-n2ncc(C(=O)N3CCN(c4ccc(F)cc4)CC3)c2C)cc1	none
O=C(Cn1ncc(Cl)c(Cl)c1=O)N1CCc2ccccc21	EBI2 antag 43 (no result: APJ agonist, APJ antagonist)
